Tests used:
Type in all cases: functional
[1] = tested on: Stenotrophomonas maltophilia; experiment: Antimicrobial activity against Pseudomonas maltophilia ATCC 13637 after overnight incubation by broth microdilution method
Procedure, shortened: (§1)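 Modified broth microdilution. Peptides are serially diluted in 0.01% acetic acid with 0.2% BSA at 10-fold the final concentration, then added to MH medium in polypropylene plates. Bacteria from an overnight culture are added to a final (2-7) × 10^5 CFU/mL. Plates are incubated overnight at 37 °C. MIC is the lowest concentration with no visible growth.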

Staphylococcus aureus [2] = experiment: Antimicrobial activity against methicillin-resistant Staphylococcus aureus C623 after overnight incubation by broth microdilution method
Procedure, shortened: (§2)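 Modified broth microdilution in polypropylene 96-well plates with Mueller-Hinton (MH) medium. Bulk-synthesized peptides were serially diluted at 10-fold final strength in 0.01% acetic acid with 0.2% BSA, then added 1:10 to MH. Inoculum came from an overnight culture at a final (2-7) × 10^5 CFU/mL. Plates were incubated overnight at 37 °C. MIC was the lowest concentration with no visible growth.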

Enterococcus faecium [3] = experiment: Antimicrobial activity against vancomycin-resistant Enterococcus faecium mic80(VanA) isolate after overnight incubation by broth microdilution method; procedure, shortened: as §2
Klebsiella pneumoniae [4] = experiment: Antimicrobial activity against extended-spectrum beta-lactamase-resistant Klebsiella pneumoniae 61962 after overnight incubation by broth microdilution method; procedure, shortened: as §2
Escherichia coli [5] = experiment: Antimicrobial activity against extended-spectrum beta-lactamase producing Escherichia coli 63103 after overnight incubation by broth microdilution method; procedure, shortened: as §1
Enterococcus faecium [6] = experiment: Antimicrobial activity against vancomycin-resistant Enterococcus faecium t62764(VanB) isolate after overnight incubation by broth microdilution method; procedure, shortened: as §2
Pseudomonas aeruginosa [7] = experiment: Antimicrobial activity against Pseudomonas aeruginosa LES400 after overnight incubation by broth microdilution method; procedure, shortened: as §2
Pseudomonas aeruginosa [8] = experiment: Antimicrobial activity against Pseudomonas aeruginosa H1027 after overnight incubation by broth microdilution method; procedure, shortened: as §1
Klebsiella pneumoniae [9] = experiment: Antimicrobial activity against extended-spectrum beta-lactamase-resistant Klebsiella pneumoniae 63575 after overnight incubation by broth microdilution method; procedure, shortened: as §2
Enterobacter cloacae = experiment: Antimicrobial activity against class C chromosomal beta lactamase expressing Enterobacter cloacae 218R after overnight incubation by broth microdilution method; procedure, shortened: as §1
Enterococcus faecalis [10] = experiment: Antimicrobial activity against vancomycin-resistant Enterococcus faecalis f43559 (VanB) isolate after overnight incubation by broth microdilution method; procedure, shortened: as §2
Enterococcus faecalis [11] = experiment: Antimicrobial activity against Enterococcus faecalis ATCC 29212 after overnight incubation by broth microdilution method; procedure, shortened: as §1
Pseudomonas aeruginosa [12] = experiment: Antimicrobial activity against Pseudomonas aeruginosa H1001 expressing luciferase gene assessed as ratio antimicrobial IC50 for drug to Bac2A peptide by luminescence assay
Procedure, shortened: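 Peptides are made by SPOT synthesis on cellulose, cleaved, and the spots placed in plate wells. Overnight P. aeruginosa H1001 (fliC::luxCDABE) is diluted 1:500 in 100 mM Tris-HCl pH 7.3 with 20 mM glucose and added to the wells. After 30 min, serial dilutions (8 rows) are made. Luminescence is read at 4 h. IC50 is taken from a sigmoid fit and expressed relative to Bac2A run in the same series.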

Pseudomonas aeruginosa [13] = experiment: Antimicrobial activity against Pseudomonas aeruginosa H103 after overnight incubation by broth microdilution method; procedure, shortened: as §1
Pseudomonas aeruginosa [14] = experiment: Antimicrobial activity against Pseudomonas aeruginosa H1030 after overnight incubation by broth microdilution method; procedure, shortened: as §2
Staphylococcus aureus [15] = experiment: Antimicrobial activity against Staphylococcus aureus ATCC 25923 after overnight incubation by broth microdilution method; procedure, shortened: as §2
Enterococcus faecalis [16] = experiment: Antimicrobial activity against vancomycin-resistant Enterococcus faecalis w6190(VanA) isolate after overnight incubation by broth microdilution method; procedure, shortened: as §2
Escherichia coli [17] = experiment: Antimicrobial activity against extended-spectrum beta-lactamase producing Escherichia coli 64771 after overnight incubation by broth microdilution method; procedure, shortened: as §1
Pseudomonas aeruginosa [18] = experiment: Antimicrobial activity against multidrug-resistant Pseudomonas aeruginosa Brazil 198 isolate after overnight incubation by broth microdilution method; procedure, shortened: as §2
Pseudomonas aeruginosa [19] = experiment: Antimicrobial activity against multidrug-resistant Pseudomonas aeruginosa Brazil 9 isolate after overnight incubation by broth microdilution method; procedure, shortened: as §2
Pseudomonas aeruginosa [20] = experiment: Antimicrobial activity against multidrug-resistant Pseudomonas aeruginosa Brazil 213 isolate after overnight incubation by broth microdilution method; procedure, shortened: as §2

Substance | MIC [1] [µM] | MIC (Staphylococcus aureus [2]) [µM] | MIC (Enterococcus faecium [3]) [µM] | MIC (Klebsiella pneumoniae [4]) [µM] | MIC (Escherichia coli [5]) [µM] | MIC (Enterococcus faecium [6]) [µM] | MIC (Pseudomonas aeruginosa [7]) [µM] | MIC (Pseudomonas aeruginosa [8]) [µM] | MIC (Klebsiella pneumoniae [9]) [µM] | MIC (Enterobacter cloacae) [µM] | MIC (Enterococcus faecalis [10]) [µM] | MIC (Enterococcus faecalis [11]) [µM] | Ratio IC50 (Pseudomonas aeruginosa [12]) | MIC (Pseudomonas aeruginosa [13]) [µM] | MIC (Pseudomonas aeruginosa [14]) [µM] | MIC (Staphylococcus aureus [15]) [µM] | MIC (Enterococcus faecalis [16]) [µM] | MIC (Escherichia coli [17]) [µM] | MIC (Pseudomonas aeruginosa [18]) [µM] | also measured
H-AIRRWRIRK-OH | 108 | 54 | 108 | > 217 | 108 | 14 | > 217 | 217 | > 217 | 108 | > 217 | > 217 | 4.62 | > 217 | > 217 | 54 | > 217 | 108 |  | 
H-AVWKFVKRV-OH | 60 | 240 | 120 | > 240 | 240 | 120 | 240 | 120 | > 240 | > 240 | > 240 | > 240 | 8.18 | 240 | > 240 | 240 | > 240 | 120 | 240 | 
H-AWRFKNIRK-OH | > 223 | > 223 | > 223 | > 223 | > 223 | 223 | > 223 | 111 | > 223 | > 223 | > 223 | > 223 | 9.2 | > 223 | > 223 | 223 | > 223 | 223 |  | 
H-FRRWWKWFK-OH | 0.8 | 3 | 6.1 | 97 | 12 | 6.1 | 5.9 | 1.5 | 24 | 24 | 97 | 24 | 0.12 | 1.5 | 24 | 1.5 | 195 | 6.1 | 3 | MIC (Pseudomonas aeruginosa [19]): 12 µM; MIC (Pseudomonas aeruginosa [20]): 5.9 µM
H-IWWKWRRWV-OH | 1.5 | 3 | 6 | 96 | 24 | 3 | 12 | 6 | 12 | 6 | 48 | 24 | 0.29 | 6 | 48 | 3 | 48 | 6 | 12 | MIC (Pseudomonas aeruginosa [19]): 48 µM; MIC (Pseudomonas aeruginosa [20]): 48 µM
H-KIWWWWRKR-OH | 3 | 5.9 | 5.9 | 189 | 12 | 1.5 | 47 | 5.9 | 47 | 94 | 94 | 24 | 0.13 | 5.9 | 12 | 5.9 | 94 | 5.9 | 24 | MIC (Pseudomonas aeruginosa [19]): 47 µM; MIC (Pseudomonas aeruginosa [20]): 47 µM
H-KRIMKLKMR-OH | > 226 | > 226 | > 226 | > 226 | > 226 | > 226 | > 226 | > 226 | > 226 | > 226 | > 226 | > 226 | 6.5 | > 226 | > 226 | > 226 | > 226 | > 226 |  | 
H-KWKIFRRWW-OH | 1.5 | 3.1 | 24 | 194 | 24 | 6.1 | 12 | 3.1 | 97 | 6 | 97 | 24 | 0.16 | 12 | 48 | 3.1 | 97 | 12 | 24 | MIC (Pseudomonas aeruginosa [19]): 24 µM; MIC (Pseudomonas aeruginosa [20]): 48 µM
H-LRWWWIKRI-OH | 3.2 | 6.3 | 6.3 | 201 | 25 | 1.5 | 25 | 6.3 | 50 | 50 | 25 | 13 | 0.33 | 13 | 25 | 6.3 | 50 | 13 | 25 | MIC (Pseudomonas aeruginosa [19]): 50 µM; MIC (Pseudomonas aeruginosa [20]): 50 µM
H-RLARIVVIRVAR-OH | 3 | 24 | 12 | 192 | 24 | 3 | 95 | 12 | 192 | 24 | 48 | 12 |  | 48 | 95 | 24 | 48 | 24 | 95 | MIC (Pseudomonas aeruginosa [19]): 192 µM; MIC (Pseudomonas aeruginosa [20]): 192 µM
H-RWWIRKWWR-OH |  |  |  |  |  |  |  |  |  |  |  |  | 0.21 |  |  |  |  |  |  | 
H-RWWLKIRKW-OH |  |  |  |  |  |  |  |  |  |  |  |  | 0.18 |  |  |  |  |  |  | 
H-RWWRKWWIR-OH |  |  |  |  |  |  |  |  |  |  |  |  | 0.24 |  |  |  |  |  |  | 
H-RWWRWRKWW-OH |  |  |  |  |  |  |  |  |  |  |  |  | 0.28 |  |  |  |  |  |  | 
H-RWYRKRWSW-OH |  |  |  |  |  |  |  |  |  |  |  |  | 0.7 |  |  |  |  |  |  | 
H-SFNWKRSGK-OH |  |  |  |  |  |  |  |  |  |  |  |  | 25 |  |  |  |  |  |  | 
H-SKNVRTWRQ-OH |  |  |  |  |  |  |  |  |  |  |  |  | 7.06 |  |  |  |  |  |  | 
H-SSGVRWSWR-OH |  |  |  |  |  |  |  |  |  |  |  |  | 8.16 |  |  |  |  |  |  | 
H-SWYRTRKRV-OH |  |  |  |  |  |  |  |  |  |  |  |  | 6.66 |  |  |  |  |  |  | 
H-TRGWSLGTR-OH |  |  |  |  |  |  |  |  |  |  |  |  | 12.15 |  |  |  |  |  |  | 
H-TRKVWWWRW-OH |  |  |  |  |  |  |  |  |  |  |  |  | 0.76 |  |  |  |  |  |  | 
H-VKRYYWRWR-OH |  |  |  |  |  |  |  |  |  |  |  |  | 1.23 |  |  |  |  |  |  | 
H-VLVKKRRRR-OH |  |  |  |  |  |  |  |  |  |  |  |  | 12.48 |  |  |  |  |  |  | 
